Drawing on ChEMBL document CHEMBL1137660, “Molecular and biochemical characterization of the chromosome-encoded class A beta-lactamase BCL-1 from Bacillus clausii” (Antimicrob Agents Chemother, 2007), this text covers fold change (FC), Ratio and Activity for 10 molecules.

Assay [1] in a line: Ratio of Kcat to Km for Bacillus clausii NR beta-lactamase BCL1 to ratio of Kcat/Km for Bacillus anthracis beta-lactamase Bla1.
Assay [2] can be described thus: Ratio of Kcat for Bacillus cereus beta-lactamase BcI to Kcat for Bacillus clausii NR beta-lactamase BCL1.
The nature of assay [3]: Ratio of Kcat for Bacillus clausii NR beta-lactamase BCL1 to Kcat for Bacillus cereus beta lactamase BcI.
In assay [4] the target is T1, Beta-lactamase (Bacillus clausii) (UniProt A8RR46).
T1 sequence (whole entry): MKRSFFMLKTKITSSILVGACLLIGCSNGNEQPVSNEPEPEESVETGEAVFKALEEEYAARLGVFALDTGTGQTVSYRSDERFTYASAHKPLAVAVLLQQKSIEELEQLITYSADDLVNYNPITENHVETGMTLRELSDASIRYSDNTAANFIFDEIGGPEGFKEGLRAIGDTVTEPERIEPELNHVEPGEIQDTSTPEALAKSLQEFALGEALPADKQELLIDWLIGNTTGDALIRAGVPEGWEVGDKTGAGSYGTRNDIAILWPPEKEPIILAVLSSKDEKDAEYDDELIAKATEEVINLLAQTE
Put plainly: Activity of Bacillus clausii NR beta-lactamase BCL1 expressed in Escherichia coli BL21 (DE3) assessed as specific activity per mg of protein at 100 uM. Conditions: Shouchella clausii. A digest of the protocol: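 Enzyme from E. coli BL21(DE3)(pET-BCL-1), induced with 0.4 mM IPTG at 37°C for 5 h in TS broth with amoxicillin and kanamycin. Cells were sonicated. Enzyme purified by S-Sepharose (50 mM phosphate, pH 6.5) then Q-Sepharose (20 mM Tris-HCl, pH 9; 0–1 M NaCl gradient). Protein by DC assay. Activity read with 100 μM cephalothin as substrate.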

Assay [5] addresses T1, Beta-lactamase (Bacillus clausii). Nature of the assay: Induction of Bacillus clausii NR beta-lactamase BCL1 activity expressed in Escherichia coli BL21 (DE3) assessed as specific activity per mg of protein at 5 ug/ml. The note with it: Shouchella clausii. A digest of the protocol:
(§1)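 Induction in B. clausii NR and ATCC 21537 cultures using cefoxitin at 1 to 5 μg/ml as inducer. β-Lactamase activity of extracts read with 100 μM penicillin G as substrate and expressed per mg protein.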

Assay [6] shares this target. Put plainly: Induction of Bacillus clausii ATCC 21537 beta-lactamase BCL1 activity expressed in Escherichia coli BL21 (DE3) assessed as specific activity per mg of protein at 5 ug/ml. Conditions: Shouchella clausii. A digest of the protocol:
as §1

For the molecule `O=C(Cc1cccs1)N[C@@H]1C(=O)N2C(C(=O)[O-])=C(C[n+]3ccccc3)CS[C@H]12`, the fold change (FC) in assay [1] came to 2.
With `CC1(C)S[C@@H]2[C@H](NC(=O)Cc3ccccc3)C(=O)N2[C@H]1C(=O)O`, the fold change (FC) in assay [1] stood at 10. For the same molecule, the Ratio in assay [2] worked out at 200.
Turning to `CC(=O)OCC1=C(C(=O)O)N2C(=O)[C@@H](NC(=O)Cc3cccs3)[C@H]2SC1`, the fold change (FC) in assay [3] came to 100. Besides, the Activity in assay [4] is 35 U.
In the case of `CO/N=C(\C(=O)N[C@@H]1C(=O)N2C(C(=O)[O-])=C(C[n+]3cccc4c3CCC4)CS[C@H]12)c1csc(N)n1`, the fold change (FC) in assay [3] stood at 500.
On the same count and under the same terms, the same measure for `CO/N=C(\C(=O)N[C@@H]1C(=O)N2C(C(=O)O)=C(COC(C)=O)CS[C@H]12)c1csc(N)n1`: 100.
Take `CCN1CCN(C(=O)N[C@@H](C(=O)N[C@@H]2C(=O)N3[C@@H]2SC(C)(C)[C@@H]3C(=O)O)c2ccccc2)C(=O)C1=O`: the fold change (FC) in assay [1] amounted to 10.
In the case of `CC1(C)S[C@@H]2[C@H](NC(=O)[C@H](C(=O)O)c3ccsc3)C(=O)N2[C@H]1C(=O)O`, the fold change (FC) in assay [1] came out at 10.
With `CO/N=C(\C(=O)N[C@@H]1C(=O)N2C(C(=O)O)=C(COC(N)=O)CS[C@H]12)c1ccco1`, the fold change (FC) in assay [3] was determined as 100.
In the case of `CO[C@@]1(NC(=O)Cc2cccs2)C(=O)N2C(C(=O)O)=C(COC(N)=O)CS[C@@H]21`, the Activity in assay [5] and in assay [6] was 500 U throughout.
For the molecule `CC1(C)S[C@@H]2[C@H](NC(=O)[C@H](N)c3ccc(O)cc3)C(=O)N2[C@H]1C(=O)O`, the fold change (FC) in assay [1] stood at 10.
